In publication PMC2810401 (Biochemistry, 2010):
In brackets after ≈: the same amount, converted by molar mass. Several values for one entry are separate records, joined by “and”; a condition that tells them apart may be missing. Equal values may be shown once. Read-outs that look alike come from different tables or passages of the source.

Key:
ADC β-lactamase [1] = biological target: T1, ADC β-lactamase (Acinetobacter baumannii, UniProt Q6DRA1); test: ESI-MS of intact ADC incubated with inhibitors; conditions: 14 μM ADC, 15 min, inhibitor: enzyme 20:1; error ± 3 amu
Method in brief: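 ADC-7 was expressed in E. coli BL21(DE3) from pET24a(+) with 0.2 mM IPTG at 37 °C for 4 hr. It was purified by preparative isoelectric focusing and gel-filtration FPLC. Incubations were run with and without test compound, then quenched with 0.1% TFA, desalted on C18 and kept on ice. Samples were diluted to 10 μM in 50% acetonitrile/0.1% TFA, nanospray-infused at 0.5 μl/min for 2 min on a Q-TOF, and spectra were deconvoluted.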

E. coli DH10B blaADC = conditions: E. coli DH10B harboring blaADC; previous data; cited from earlier work
ADC β-lactamase [2] = biological target: T1, ADC β-lactamase; test: Ki in direct competition assays with ADC; assay type: biochemical
ADC β-lactamase [3] = biological target: T1, ADC β-lactamase; conditions: obtained previously by same methodology; cited from earlier work

| Structure (SMILES) | Species observed in deconvoluted spectra (ADC β-lactamase [1]) | Δ difference from β-lactamase molecular weight (ADC β-lactamase [1]) | MIC (E. coli DH10B blaADC) | Ki (ADC β-lactamase [2]) | Ki (ADC β-lactamase [3]) |
| --- | --- | --- | --- | --- | --- |
| C[C@@H](O)[C@H]1C(=O)N2C(C(=O)O)=C(S[C@@H]3CN[C@H](C(=O)Nc4cccc(C(=O)O)c4)C3)[C@H](C)[C@H]12 [Ertapenem] | 41,069 amu and 41,112 amu | 431 amu and 474 amu | 0.06 µg/mL (≈ 0.126 µM) | 5.8 ± 0.2 µM | – |
| O=C(O)[C@H]1/C(=C/CO)O[C@@H]2CC(=O)N21 [Clavulanate] | – | – | – | – | 4280 µM |
| C[C@]1(Cn2ccnn2)[C@H](C(=O)O)N2C(=O)C[C@H]2S1(=O)=O [Tazobactam] | – | – | – | – | 91 ± 21 µM |
| CC1(C)[C@H](C(=O)O)N2C(=O)C[C@H]2S1(=O)=O [Sulbactam] | – | – | – | – | 109 ± 3 µM |
| C[C@@H](O)[C@H]1C(=O)N2C(C(=O)O)=C(S[C@@H]3CN[C@H](CNS(N)(=O)=O)C3)[C@H](C)[C@H]12 [Doripenem] | 41,058 amu and 41,015 amu | 420 amu and 377 amu | – | 12.2 ± 0.4 µM | – |
| C[C@@H](O)[C@H]1C(=O)N2C(C(=O)O)=C(S[C@@H]3CN[C@H](C(=O)N(C)C)C3)[C@H](C)[C@H]12 [Meropenem] | 41,021 amu and 40,979 amu | 383 amu and 341 amu | 0.06 µg/mL (≈ 0.156 µM) | 19 ± 2 µM | – |
| C[C@@H](O)[C@H]1C(=O)N2C(C(=O)O)=C(SCCN=CN)C[C@H]12 [Imipenem] | 40,936 amu and 40,893 amu | 298 amu and 255 amu | – | 1.3 ± 0.1 µM | – |
